High-throughput results (PubChem BioAssay)
ERAP1 HTS inh: blocks human ERAP1 aminopeptidase activity; recombinant ERAP1, Leu-AMC fluorescence, 60 min; inhibition, % at 10.7 µM; 0.15% of 340,000 active; AID 652197;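 active means mean replicate inhibition of at least 30%, or all replicates individually reaching that 30% level; inactive means mean below 30% and not every replicate reaching it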;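 further: 0% = neutral control wells and 100% = L-leucinethiol positive control wells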
Target sequence (Q9NZ08 whole entry, looked up): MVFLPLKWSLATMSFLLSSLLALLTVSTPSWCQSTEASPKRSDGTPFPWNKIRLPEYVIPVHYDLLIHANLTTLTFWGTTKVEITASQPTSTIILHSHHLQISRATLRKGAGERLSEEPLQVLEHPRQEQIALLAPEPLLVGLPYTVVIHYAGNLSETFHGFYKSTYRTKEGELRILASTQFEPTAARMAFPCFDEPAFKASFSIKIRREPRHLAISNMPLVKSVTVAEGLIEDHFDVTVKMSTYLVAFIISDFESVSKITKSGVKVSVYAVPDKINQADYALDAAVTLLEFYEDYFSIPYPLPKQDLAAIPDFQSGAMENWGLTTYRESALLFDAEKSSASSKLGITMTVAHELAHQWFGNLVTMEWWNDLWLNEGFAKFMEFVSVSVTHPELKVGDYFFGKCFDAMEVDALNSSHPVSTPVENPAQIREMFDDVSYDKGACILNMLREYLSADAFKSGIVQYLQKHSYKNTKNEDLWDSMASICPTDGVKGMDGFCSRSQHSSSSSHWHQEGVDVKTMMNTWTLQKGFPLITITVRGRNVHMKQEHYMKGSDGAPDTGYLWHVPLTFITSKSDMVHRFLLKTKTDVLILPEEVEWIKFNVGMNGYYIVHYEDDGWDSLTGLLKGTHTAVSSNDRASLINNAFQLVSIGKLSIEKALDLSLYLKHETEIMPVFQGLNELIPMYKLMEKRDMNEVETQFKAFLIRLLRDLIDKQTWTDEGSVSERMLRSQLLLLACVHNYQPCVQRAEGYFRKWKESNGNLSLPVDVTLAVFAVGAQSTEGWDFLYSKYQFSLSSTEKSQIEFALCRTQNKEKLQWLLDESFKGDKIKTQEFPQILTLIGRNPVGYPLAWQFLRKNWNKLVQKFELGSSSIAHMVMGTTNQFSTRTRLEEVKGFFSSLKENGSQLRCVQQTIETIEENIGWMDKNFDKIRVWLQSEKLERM
MITF act: activators of MITF-driven TRPM1 promoter activity in SK-MEL-5 cells. SK-MEL-5 TRPM1-promoter luciferase, 24 h; % of positive control, neutral wells = 0. activation, % at 12.5 µM. 0.75% of 300,000 active. AID 588334;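 active means mean activation of at least 80% with every replicate also reaching 80%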;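 further: 0% = neutral control wells and 100% = parthenolide positive control wells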
Env fusion inh: inhibitors of HIV Env-mediated cell fusion; HeLa-JRFL Env/CEM21 cell fusion, luciferase; 1.1% of 360,000 active; inhibition, % at 12.3 µM; AID 651610;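 active means mean replicate inhibition score of at least 50 and every replicate individually at or above 50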;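 further: 0% = plate neutral controls and 100% = maraviroc near 300 nM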
Wnt act: Wnt/beta-catenin pathway activation; activation, % at 9.35 µM; Wnt/beta-catenin reporter cell assay, activator, plate reader; AID 743398; 1.2% of 300,000 active; in the data active means activation above about 30%, passing the limit was not always enough;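 further: 0% = neutral control wells and 100% = positive control wells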
Cneo AK release: causes C. neoformans cell lysis; adenylate kinase release luminescence, 4 h; normalised: neutral wells 0, clomiphene wells 100; lysis activity, % at 15 µM; 0.2% of 360,000 active; AID 651654;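 active means mean lysis activity across replicates of at least 80%, whatever share of replicates individually reach that level; inactive means mean lysis activity below 80%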
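Material – Cryptococcus neoformans yeast cells · Quantity – 5 × 10^6 yeast cells/mL · Buffer or medium – YPD medium · Compound – single dose · Timing – 4 h static compound exposure, 37 °C, read 1 h post-reagent · Signal – adenylate kinase release luminescence · Read-out basis – lysis from increased AK signal · Benchmarks – Clomiphene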
esBAF inh: SWI/SNF esBAF complex inhibition. mouse ES cells, Bmi1-luciferase knock-in reporter, 24 h; 100% = twice the neutral-well signal. reporter increase, % at 12.5 µM. 2% of 350,000 active; in the data active means activation above about 40%;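 further: 0% = median of the plate's neutral control wells and 100% = double that signal; a rise in the Bmi1 reporter signal indicates esBAF inhibition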
Numbers without * were called inactive; i = inactive; u = inconclusive; x = no result shown; [ ] = remark or other dose. This is a sample that favours compounds with a hit; in the whole collection about 3.5% have one here.

SMILES | ERAP1 HTS inh | MITF act | Env fusion inh | Wnt act | Cneo AK release | esBAF inh
COc1ccc(C(CCNCc2ccc(N(C)C)cc2)c2ccccc2)cc1 (stereo unspecified) | 4 | -28 | 69* | 2 | 0 | 0
CCCn1cnc2cc(NC(=O)c3cccs3)ccc21 | -4 | 94* | -22 | 32* | -2 | 55*
CCOc1ccc(C2=Nc3ccccc3C(c3ccc(N4CCOCC4)cc3)=NN2)cc1 | x | x | -30 | x | 1 | 50*
O=C(/C=C\c1ccccc1OC(=O)c1ccccc1F)c1cc2ccccc2o1 | 0 | 23 | -50 | -1 | -3 | 49*
CCCc1ccc2oc(C(=O)N3CCC(O)CC3)c(C)c2c1 | -2 | 55 | -32 | 0 | 1 | u
COc1ccc(C)cc1COC(=O)c1[nH]c(C)c(C(C)=O)c1C | -4 | 4 | 5 | -2 | -2 | 10
Cc1ccc(S(=O)(=O)NC[C@@H]2CC[C@H]3[C@H](CN3Cc3cc(-c4ccccc4)on3)O2)cc1 | 0 | x | -7[16.7 µM] | x | x | x
COc1ccc(S(=O)(=O)Nc2ccc3c(c2)CC(=O)N([C@H](C)CO)C[C@@H](C)[C@@H](CN(C)S(=O)(=O)c2c(C)noc2C)O3)cc1 | 1 | x | -8[16.7 µM] | x | -1 | 4
CSc1ccc(/C=N/NC(=O)c2cc(O)cc(O)c2)cc1 | x | 36 | -148 | 35* | -12 | 1
Cc1nn2c(-c3cccc(NC(=O)c4ccco4)c3)nnc2c2ccccc12 | x | x | -48 | -2 | 1 | 11
Cc1ccc(-c2cnn(-c3cccc(C(F)(F)F)c3)c2N)cc1 | x | x | -41 | x | -5 | 87*
N#C[C@H]1[C@H](c2ccccc2C2=CCCCC2)[C@@H](CO)N1C(=O)c1cccc(F)c1 | -1 | x | x | x | x | x
CCc1noc(C)c1C(=O)OC(C)C(=O)c1c(C)[nH]c2ccccc12 (stereo unspecified) | 1 | -13 | x | 47* | 0 | 5
C[C@@H]1CCCCO[C@@H](CN(C)S(=O)(=O)c2ccc(F)cc2)[C@@H](C)CN([C@@H](C)CO)C(=O)c2cc(NC(=O)c3ccncc3)ccc2O1 | 1 | x | -14[16.7 µM] | x | 2 | -1
C[C@H]1CN([C@@H](C)CO)C(=O)Cc2cc(NC(=O)CCN3CCOCC3)ccc2O[C@H]1CN(C)Cc1ccc(C(=O)Nc2ccccc2N)cc1 | -7 | x | x | x | x | x
c1csc(C(c2nnnn2C2CCCCC2)N2CCCC3(CCCCC3)C2)c1 (stereo unspecified) | x | 7 | 115* | -3 | 1 | -12
Cc1noc(C)c1S(=O)(=O)N(C)C[C@@H]1OCCCC[C@H](C)Oc2ccc(NC(=O)Nc3ccccc3)cc2C(=O)N([C@@H](C)CO)C[C@H]1C | 2 | x | 30[16.7 µM] | x | 1 | 4
CCCOC(=O)C[N+](C)(C)CCOC1CC2CCC1(C)C2(C)C (stereo unspecified) | x | 9 | -3 | -2 | x | x
O=C(C[C@@H]1C=C[C@@H](NC(=O)c2ccccc2)[C@H](CO)O1)NCc1ccc(Oc2ccccc2)cc1 | 0 | x | 57*[16.7 µM] | x | 1 | 13
CNC[C@H]1OCCCC[C@@H](C)Oc2ccc(NS(=O)(=O)c3ccccc3)cc2C(=O)N([C@H](C)CO)C[C@H]1C | -2 | x | -9[16.7 µM] | x | 0 | -1
CCn1c(O)c(C=Nc2ccccc2)sc1=S | -2 | x | -60 | x | x | x
Cc1ccc(NC(=O)N2CCCCCC2)cc1C | -7 | 36 | -37 | 27 | -10 | 52*
CC(=O)c1cnc(Nc2cccc(C)c2)s1 | 5 | 92* | -44 | -2 | x | x
O=C(C1CCCC1)N1CCCCN2[C@H](C1)[C@H](c1ccc(-c3ccncc3)cc1)[C@@H]2CO | -3 | x | x | x | -1 | x
COc1ccc(NC(=O)c2ccc(-c3ccccc3Cl)o2)cc1 | x | 116* | 0 | 24 | 0 | 30
SMILES | ERAP1 HTS inh | MITF act | Env fusion inh | Wnt act | Cneo AK release | esBAF inh
COCCNC(=O)C[C@@H]1CC[C@H]2[C@@H](COC[C@H](O)CN2Cc2ccc(Cl)c(Cl)c2)O1 | -1 | x | x | x | 0 | 4
O=C1[C@H](Cc2ccccc2)NCCCC[C@H](c2ccc(Cl)cc2)N1Cc1ccccc1 | -3 | -3 | 86* | -11 | 4 | -4
CCN1C[C@@H](C)[C@H](OC)CN(C)C(=O)c2cc(NC(=O)NC(C)C)ccc2OC[C@H]1C | 1 | x | 11[16.7 µM] | x | 0 | 10
CCOC(=O)c1sc(NC(=O)c2ccc3ncsc3c2)nc1C | 0 | x | -47 | 14 | -2 | 51*
CO[C@H]1CN(C)C(=O)c2ccc(NC(=O)c3cccc(F)c3)cc2OC[C@@H](C)NC[C@H]1C | -3 | x | -6[16.7 µM] | x | 1 | -6
CCC(=O)Nc1ccc2c(c1)C(=O)N(C)[C@H]1CC[C@@H](CC(=O)O)O[C@@H]1CO2 | -1 | x | x | x | -3 | 0
CCOC(=O)C1(Cc2ccccc2)CCCN(C(=O)C=C(C)C)C1 (stereo unspecified) | -1 | 88* | -42 | 4 | 4 | 60*
S=C(NCc1ccncc1)Nc1ccc(Br)cc1Cl | 4 | -6 | -10 | -1 | 0 | x
COc1ccc(Cn2c(/C=C/c3ccccc3)nc3ccccc32)cc1 | x | 87* | -301 | 84* | -3 | u
Cc1cccc(NC(=O)Nc2ccc3c(c2)C(=O)N(C)[C@@H]2CC[C@@H](CC(=O)NCc4ccccc4Cl)O[C@@H]2CO3)c1 | 3 | x | 13[16.7 µM] | x | -3 | 16
Cc1ccc(C(=O)Nc2ncc(C)s2)o1 | x | 15 | -58 | x | -1 | x
O=C(NC(=S)Nc1cccnc1Cl)c1ccc(F)cc1 | -7 | 53 | -54 | 37* | 1 | 38
CCS(=O)(=O)N[C@H]1CC[C@@H](CC(=O)NCc2ccc(Cl)cc2)O[C@@H]1CO | -1 | x | 70*[16.7 µM] | x | 1 | -5
Cc1noc(C)c1NC(=O)N[C@@H]1CC[C@H](CC(=O)N2CCCCC2)O[C@@H]1CO | -1 | x | -15[16.7 µM] | x | 3 | 2
CCOc1ccc2nc(NC(=O)C34CC5CC(CC(NC(C)=O)(C5)C3)C4)sc2c1 | -2 | 66 | -27 | 0 | -4 | 58*
O=c1oc(-c2ccccc2)nc2sc3c(c12)CCCC3 | x | 58 | x | x | -4 | 56*
Fc1ccc(CNc2ncnc3c2cnn3-c2ccccc2)cc1 | x | 32 | x | -1 | -1 | 49*
CC(=O)Nc1ccc(NC(=O)c2cc(-c3ccc(F)cc3C)n[nH]2)cc1 | 0 | x | x | 13 | -2 | 61*
Cc1cc(C)cc(NC(=O)CCn2cnc3cc(C)c(C)cc32)c1 | -1 | 10 | 9 | 38* | x | x
Cc1nn(-c2cccc([N+](=O)[O-])c2)c(N)c1-c1ccccc1 | 2 | 92* | -49 | 15 | -5 | 66*
CCCNC(=O)C[C@@H]1CC[C@@H]2[C@H](COC[C@H](O)CN2C(=O)Nc2ccc3c(c2)OCO3)O1 | -1 | x | x | x | -2 | 31
